Experimental data as given in ChEMBL document CHEMBL3739271, “Synthesis and evaluation of a series of resveratrol analogues as potent anti-cancer agents that target tubulin” (2015).
Activity calls are given as the source filed them.

Legend:
KM12 = test: Cytotoxicity against human KM12 cells by SRB assay; type: functional
Procedure, shortened: (§1)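 NCI 60 human tumor cell line panel, sulforhodamine B (SRB) protein-stain read-out. Compounds were first screened at a single dose of 10^-5 M, and selected compounds were then tested in a five-dose format. GI50 is the drug concentration giving a 50% reduction in net protein increase relative to control cells.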

[1] = Cytotoxicity against human SNB19 cells by SRB assay; type: functional; conditions: SNB-19; procedure, shortened: as §1
MCF7 = test: Cytotoxicity against human MCF7 cells by SRB assay; type: functional; procedure, shortened: as §1
[2] = Cytotoxicity against human SF295 cells by SRB assay; type: functional; conditions: SF-295; procedure, shortened: as §1
[3] = Cytotoxicity against human IGROV1 cells by SRB assay; type: functional; conditions: IGROV-1
Procedure, shortened: (§2)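 NCI 60-cell-line panel using sulforhodamine B protein stain. Initial single-dose screen at 10^-5 M, then five-dose testing. GI50 is the drug concentration giving a 50% reduction in net protein increase relative to control cells.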

[4] = Cytotoxicity against human SNB75 cells by SRB assay; type: functional; conditions: SNB-75; procedure, shortened: as §1
HT-29 = test: Cytotoxicity against human HT-29 cells by SRB assay; type: functional; procedure, shortened: as §1
[5] = Cytotoxicity against human HCT15 cells by SRB assay; type: functional; conditions: HCT-15; procedure, shortened: as §1
SR = test: Cytotoxicity against human SR cells by SRB assay; type: functional; procedure, shortened: as §1
K562 = test: Cytotoxicity against human K562 cells by SRB assay; type: functional; procedure, shortened: as §1
SK-MEL-28 = test: Cytotoxicity against human SK-MEL-28 cells by SRB assay; type: functional; procedure, shortened: as §1
A549 = test: Cytotoxicity against human A549 cells by SRB assay; type: functional; procedure, shortened: as §1
[6] = Cytotoxicity against human OVCAR3 cells by SRB assay; type: functional; conditions: OVCAR-3; procedure, shortened: as §1
[7] = Cytotoxicity against human SW620 cells by SRB assay; type: functional; conditions: SW-620; procedure, shortened: as §1
M14 = test: Cytotoxicity against human M14 cells by SRB assay; type: functional; procedure, shortened: as §1
MDA-MB-231 = test: Cytotoxicity against human MDA-MB-231 cells by SRB assay; type: functional; procedure, shortened: as §1
[8] = Cytotoxicity against human HOP92 cells by SRB assay; type: functional; conditions: HOP-92; procedure, shortened: as §1
CCRF-CEM = test: Cytotoxicity against human CCRF-CEM cells by SRB assay; type: functional; procedure, shortened: as §1
[9] = Cytotoxicity against human SKOV3 cells by SRB assay; type: functional; conditions: SK-OV-3; procedure, shortened: as §1
[10] = Cytotoxicity against human HL-60(TB) cells by SRB assay; type: functional; procedure, shortened: as §2
[11] = Cytotoxicity against human HCT116 cells by SRB assay; type: functional; conditions: HCT-116; procedure, shortened: as §1
ACHN = test: Cytotoxicity against human ACHN cells by SRB assay; type: functional; procedure, shortened: as §1
[12] = Cytotoxicity against human UACC62 cells by SRB assay; type: functional; conditions: UACC-62; procedure, shortened: as §1
NCI/ADR-RES = test: Cytotoxicity against human NCI/ADR-RES cells by SRB assay; type: functional; procedure, shortened: as §1
SK-MEL-5 = test: Cytotoxicity against human SK-MEL-5 cells by SRB assay; type: functional; procedure, shortened: as §1
[13] = Cytotoxicity against human COLO205 cells by SRB assay; type: functional; conditions: COLO 205; procedure, shortened: as §1
MV4-11 [14] = test: Anti-leukemia activity against human MV4-11 cells after 48 hrs by Annexin-V staining; type: functional; conditions: MV4-11, 48 h, read-out: LD50 (the source's name)
Procedure, shortened: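 MV4-11 AML cells exposed to increasing compound concentrations for 24 and 48 h. Viability measured by Annexin V/7-AAD staining and expressed as percent Annexin V-/7-AAD- cells relative to control. N = 5, error bars SD. LD50 values derived from these curves.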

[15] = Cytotoxicity against human Hs578T cells by SRB assay; type: functional; conditions: Hs-578T; procedure, shortened: as §1
[16] = Cytotoxicity against human LOXIMVI cells by SRB assay; type: functional; conditions: LOX IMVI; procedure, shortened: as §2
[17] = Cytotoxicity against human HOP62 cells by SRB assay; type: functional; conditions: HOP-62; procedure, shortened: as §1
U-251 = test: Cytotoxicity against human U251 cells by SRB assay; type: functional; procedure, shortened: as §1
[18] = Cytotoxicity against human OVCAR4 cells by SRB assay; type: functional; conditions: OVCAR-4; procedure, shortened: as §1
A498 = test: Cytotoxicity against human A498 cells by SRB assay; type: functional; procedure, shortened: as §1
MDA-MB-435 = test: Cytotoxicity against human MDA-MB-435 cells by SRB assay; type: functional; procedure, shortened: as §1
[19] = Cytotoxicity against human SF539 cells by SRB assay; type: functional; conditions: SF-539; procedure, shortened: as §1
[20] = Cytotoxicity against human RPMI8226 cells by SRB assay; type: functional; conditions: RPMI-8226; procedure, shortened: as §1
[21] = Cytotoxicity against human MOLT4 cells by SRB assay; type: functional; conditions: MOLT-4; procedure, shortened: as §1
[22] = Cytotoxicity against human UO31 cells by SRB assay; type: functional; conditions: UO-31; procedure, shortened: as §1
NCI-H23 = test: Cytotoxicity against human NCI-H23 cells by SRB assay; type: functional; procedure, shortened: as §1
[23] = Cytotoxicity against human SF268 cells by SRB assay; type: functional; conditions: SF-268; procedure, shortened: as §1
MDA-MB-468 = test: Cytotoxicity against human MDA-MB-468 cells by SRB assay; type: functional; procedure, shortened: as §1
786-0 = test: Cytotoxicity against human 786-0 cells by SRB assay; type: functional; procedure, shortened: as §1
NCI-H522 = test: Cytotoxicity against human NCI-H522 cells by SRB assay; type: functional; procedure, shortened: as §1
[24] = Cytotoxicity against human HCC2998 cells by SRB assay; type: functional; conditions: HCC 2998; procedure, shortened: as §1
CAKI-1 = test: Cytotoxicity against human CAKI-1 cells by SRB assay; type: functional; procedure, shortened: as §1
SK-MEL-2 = test: Cytotoxicity against human SK-MEL-2 cells by SRB assay; type: functional; procedure, shortened: as §1
MV4-11 [25] = test: Inhibition of alpha-tubulin polymerization in human MV4-11 cells at 25 to 100 nM after 2 hrs by Western blotting; type: cell-based
Procedure, shortened: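 MV4-11 cells treated for 2 hours at 25, 50 and 100 nM. Microtubule polymerization then assessed by immunoblot.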

COc1ccc(/C=C(\C#N)c2ccc(OC)c(OC)c2)cc1O
0.1 µM: GI50 [2]
1.56 µM: GI50 [18]
0.57 µM: GI50 (HT-29)
0.21 µM: GI50 (A549)
0.07 µM: GI50 (NCI-H23)
1.69 µM: GI50 [8]
1.24 µM: GI50 [13]
0.08 µM: GI50 (ACHN)
0.02 µM: GI50 (KM12) | GI50 [4] | GI50 (SR) | GI50 (K562) | GI50 [6] | GI50 [12] | GI50 (NCI/ADR-RES) | GI50 (A498) | GI50 [19]
0.04 µM: GI50 [5] | GI50 [7] | GI50 (MDA-MB-231) | GI50 [11] | GI50 (SK-MEL-5) | GI50 (U-251) | GI50 [20] | GI50 (MDA-MB-468)
0.36 µM: GI50 (786-0)
1.81 µM: GI50 [24]
< 0.01 µM: GI50 (MDA-MB-435) | GI50 (NCI-H522)
0.05 µM: GI50 [1] | GI50 [9] | GI50 [21]
0.06 µM: GI50 [3] | GI50 [16] | GI50 [22] | GI50 [23]
0.353 µM: CC50 (MV4-11 [14])
0.03 µM: GI50 (MCF7) | GI50 (M14) | GI50 (CCRF-CEM) | GI50 [10] | GI50 [15] | GI50 [17]
1.11 µM: GI50 (SK-MEL-28)

COc1ccc(/C=C(\C#N)c2cc(OC)c(OC)c(OC)c2)cc1O
0.05 µM: GI50 [2]
0.0386 µM: CC50 (MV4-11 [14])
active: inhibition (MV4-11 [25])
< 0.01 µM: GI50 (KM12) | GI50 [1] | GI50 (MCF7) | GI50 [3] | GI50 [4] | GI50 [5] | GI50 (SR) | GI50 (K562) | GI50 (A549) | GI50 [6] | GI50 [7] | GI50 (M14) | GI50 (MDA-MB-231) | GI50 [8] | GI50 (CCRF-CEM) | GI50 [10] | GI50 [11] | GI50 (ACHN) | GI50 [12] | GI50 (NCI/ADR-RES) | GI50 (SK-MEL-2) | GI50 (SK-MEL-5) | GI50 [15] | GI50 [16] | GI50 [17] | GI50 [18] | GI50 (A498) | GI50 (MDA-MB-435) | GI50 [19] | GI50 [20] | GI50 [21] | GI50 [22] | GI50 (NCI-H23) | GI50 [23] | GI50 (MDA-MB-468) | GI50 (786-0) | GI50 (NCI-H522)
0.02 µM: GI50 [24]
3.18 µM: GI50 (HT-29)
1.01 µM: GI50 (SK-MEL-28)
0.03 µM: GI50 (CAKI-1)
0.01 µM: GI50 [9] | GI50 (U-251)
2.99 µM: GI50 [13]

COc1ccc(/C=C(/C#N)c2cc(OC)c(OC)c(OC)c2)cc1O
0.01 µM: GI50 [2]
0.32 µM: GI50 (HT-29)
0.3 µM: GI50 [13]
0.0025 µM: CC50 (MV4-11 [14])
0.02 µM: GI50 (786-0)
< 0.01 µM: GI50 (CAKI-1) | GI50 (KM12) | GI50 [1] | GI50 (MCF7) | GI50 [3] | GI50 [4] | GI50 [5] | GI50 (SR) | GI50 (K562) | GI50 (SK-MEL-28) | GI50 (A549) | GI50 [6] | GI50 [7] | GI50 (M14) | GI50 (MDA-MB-231) | GI50 [8] | GI50 (CCRF-CEM) | GI50 [9] | GI50 [10] | GI50 [11] | GI50 (ACHN) | GI50 [12] | GI50 (NCI/ADR-RES) | GI50 (SK-MEL-2) | GI50 (SK-MEL-5) | GI50 [15] | GI50 [16] | GI50 (U-251) | GI50 [18] | GI50 (A498) | GI50 (MDA-MB-435) | GI50 [19] | GI50 [20] | GI50 [21] | GI50 [22] | GI50 (NCI-H23) | GI50 [23] | GI50 (MDA-MB-468) | GI50 (NCI-H522) | GI50 [24]
active: inhibition (MV4-11 [25])

COc1ccc(/C=C(/C#N)c2ccc(OC)c(OC)c2)cc1O
0.01 µM: GI50 (NCI-H522)
0.42 µM: GI50 (CAKI-1)
0.07 µM: GI50 [3] | GI50 [16] | GI50 [21]
0.409 µM: CC50 (MV4-11 [14])
0.03 µM: GI50 (MCF7) | GI50 [5] | GI50 (SR) | GI50 (K562) | GI50 [10] | GI50 [11] | GI50 [15] | GI50 [17]
0.08 µM: GI50 (NCI-H23) | GI50 [23]
1.26 µM: GI50 [13]
1.27 µM: GI50 (SK-MEL-28)
1.07 µM: GI50 [18]
< 0.01 µM: GI50 (MDA-MB-435)
0.24 µM: GI50 (786-0)
0.25 µM: GI50 (A549)
0.09 µM: GI50 (ACHN) | GI50 [22]
0.05 µM: GI50 (MDA-MB-231) | GI50 [9] | GI50 (SK-MEL-5) | GI50 (U-251) | GI50 [20]
0.58 µM: GI50 [2]
0.04 µM: GI50 (KM12) | GI50 [1] | GI50 [7] | GI50 (CCRF-CEM) | GI50 (MDA-MB-468)
0.02 µM: GI50 [4] | GI50 [6] | GI50 (M14) | GI50 (NCI/ADR-RES) | GI50 (A498) | GI50 [19]
0.86 µM: GI50 [8]
0.17 µM: GI50 [24]
0.62 µM: GI50 (HT-29)
